Compound activity as filed in PubChem BioAssay.
The sample as a whole holds a higher share of hits than the screen did.
KSHV LANA nucl – inhibitors of KSHV LANA binding to nucleosomes; z-score (test concentration not listed); FITC-LANA1-23 / chicken nucleosome fluorescence polarization; active compounds read low; 51,000 compounds, 0.3% hits;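 active = both repeat wells score below -2 in polarization z-score versus plate sample wells, excluding overly bright wells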
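Assay system: purified chicken nucleosomes with FITC-labelled LANA N-terminal peptide (1-23) / Probe or stimulus: 50 nM FITC-LANA1-23 probe / Compound dosing: pin-transferred compound, 100 nL / Times: compound with peptide–nucleosome mix 10–45 min at room temperature / Technique: fluorescence polarization, 480 nm excitation, 535 nm parallel and perpendicular emission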
Ab BasE inh – inhibitors of Acinetobacter baumannii siderophore enzyme BasE; purified BasE, fluorescence polarization binding displacement; inhibition, % (concentration not given with the values); 84,000 compounds, 0.1% hits; in the data active = inhibition above about 25%, passing the limit was not always enough;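 note: 0% = negative plate control signal and 100% = positive plate control signal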
* marks the source's active call; other numbers are inactive results; / = no result given.

SMILES	KSHV LANA nucl	Ab BasE inh
CN1c2ccccc2C(=O)C(=C2SCCCS2)S1(=O)=O	-1.5	3
COc1ccccc1C1C2=C(CC(C)(C)CC2=O)Nc2nc3ccccc3n21 (stereo not given)	-0.74	1
O=C(CCc1nc2ccccc2c(=O)[nH]1)Nc1ccc2c(c1)CCC2	/	28*
N#Cc1ccc(CSc2nc(N)cc(=O)[nH]2)cc1	-0.57	-1
Nn1c(SCC(=O)N(C2CCCC2)C2CCS(=O)(=O)C2)nnc1C(F)(F)F (stereo not given)	/	1
O=C(COCc1cc(-c2ccc3c(c2)OCO3)on1)Nc1cc(F)ccc1F	0.9	1
COc1ccc(SCC(=O)c2cn(CCC#N)c3ccccc23)cc1	/	-3
O=C(Oc1cccc2cccnc12)c1cc(C(F)(F)F)cc(C(F)(F)F)c1	/	42*
CCc1ccc(N2C(=O)N(CC(=O)N(CC)CC)c3ccccc3S2(=O)=O)cc1	0.15	1
CCCOc1ccc2oc(=O)c3c(c2c1)CCCN3C(=O)CN(CC)c1cccc(C)c1	0.45	1
CC(=O)n1cc(/C=N/NC(=O)c2cccc(O)c2)c2ccccc21	0.47	28*
